Assay outcomes from PubChem.
BaF3 parental = parental Ba/F3 cell viability inhibition, counter-screen for JAK2V617F inhibitor project, murine pro-B, CellTiter-Glo luminescence | CellTiter-Glo ATP luminescence | AID 1486, 2009 | 220,000 compounds, 1.1% hits | inhibition, % at 5.6 µM;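 active means inhibition above a per-campaign cutoff, the mean inhibition of all tested compounds plus 3 SD, cut at about 27% in these data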;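 further: 0% = DMSO wells and 100% = JAK Inhibitor I control wells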
IEC-6 tox = cytotoxicity in IEC-6 intestinal epithelial cells, primary screen, cytotoxicity control for KLF5 inhibitor project, cell-based, luminescence; IEC-6 cytotoxicity, luminescence viability; inhibition, % at 5 µM; 290,000 compounds, 0.78% hits;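 further: 0% = plate median of test compound wells and 100% = cytotoxic reference compound wells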
APP 5UTR inh = inhibitors of APP translation via 5'UTR reporter, primary screen, APP 5'UTR luciferase, SH-SY5Y cells | SH-SY5Y APP 5'UTR-luciferase reporter, luminescence | inhibition, % at 2 µM | 190,000 compounds, 0.82% hits | AID 1285, 2008;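 active means inhibition above a set limit, derived from the sample mean plus 3 SD, cut at about 45% in these data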
bCat nuc transl = modulators of beta-catenin nuclear translocation, primary screen, imaging, HeLa cells, immunofluorescence, high-content; AID 1665, 2009; nuclear translocation activity, % at 5 µM; 190,000 compounds, 0.3% hits;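 active means nuclear translocation activity above 50% at 5 µM, with a well cell count of 50 or more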;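 further: per-cell ratio of nuclear to cytoplasmic median beta-catenin stain intensity; plate controls were DMSO negative control for no effect and GSK-3 inhibitor IX positive control for full effect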
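assay system = human HeLa cells, endogenous beta-catenin | times = compound treatment 24 h, 37°C, 5% CO2 | detection = Anti-beta-catenin immunofluorescence on PFA-fixed, Triton-permeabilized cells, DAPI nuclei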
Ba/F3 V617F tox = reduced viability of JAK2V617F-dependent Ba/F3 cells, primary screen, JAK2V617F inhibitor project, cell-based, Ba/F3 EpoR-JAK2V617F, luminescence. inhibition, % at 5.6 µM. 220,000 compounds, 1.1% hits. AID 1446, 2008. ATP luminescence;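 active means inhibition above the campaign mean plus 3 SD over all tested compounds, cut at about 24% in these data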;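 further: cytokine-independent growth of Ba/F3 cells driven by EpoR plus mutant JAK2; 0% = DMSO-treated cells and 100% = JAK inhibitor I control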
MT stabilize HCS = microtubule stabilizers in HeLa cells, primary screen, imaging, high-content imaging. HeLa tubulin immunostaining HCS, 24 h; share of cells brighter than vehicle mean+2SD. % tubulin-high responders, % at 10 µM. 200,000 compounds, 0.83% hits. AID 2205, 2009;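 active means plate Z-score above 3 for both tubulin-high and condensed-nucleus cell shares, with cell loss under 80%, at 10 µM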;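 further: anti alpha tubulin signal scored within the nucleus-defined area of each cell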
IEC-6 tox confirm = cytotoxic compounds in IEC-6 epithelial cells, confirmation, cytotoxicity control, cell-based, luminescence; shares compounds with IEC-6 tox; IEC-6 rat intestinal epithelial viability; inhibition, % at 5 µM; 1,900 compounds, 63% hits; AID 1907, 2009;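 further: 0% = vehicle and 100% = reference cytotoxic drug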
Starred values were filed as active, the others as inactive; · = not tested or not shown. Sampled rows, rich in hits. Any-hit rate of the full collection: about 2.2%. Unless noted, no stated cut-off is given here; in the data, active means inhibition above about 22%; inactive means the rest.

SMILES | BaF3 parental | IEC-6 tox | APP 5UTR inh | bCat nuc transl | Ba/F3 V617F tox | MT stabilize HCS | IEC-6 tox confirm
O=C(CSc1nnc(-c2ccco2)o1)N1CCCCC1 | · | -2 | · | · | · | · | ·
COc1ccc(F)cc1Cn1nc(C(=O)O)c2ccccc2c1=O | · | 36* | · | · | · | · | 21
COc1cc(-c2c(-c3cc(OC)c(OC)c(OC)c3)noc2C)ccc1F | · | 98* | · | · | · | · | 71*
COc1ccc(-n2nnnc2-c2cccc(OC)c2)cc1 | 71* | 84* | 91* | 42 | 78* | 18* | 59*
COc1ccc(CNS(=O)(=O)c2cn(C)c(=O)n(C)c2=O)cc1 | · | 3 | · | · | · | · | ·
O=C(c1nn2c(C(F)(F)F)cc(-c3ccccc3)nc2c1Cl)N1CCN2CCCC2C1 (centres undefined) | · | 5 | · | · | · | · | ·
CC(C)(C)c1ccccc1NC(=O)NC1CCN(Cc2c(F)cccc2Cl)CC1 | 1 | -2 | · | -4 | -1 | · | ·
CC(C)OC(=O)c1ccc(NC(=O)c2ccccc2)cc1 | 8 | 2 | -100 | -1 | 4 | 2 | ·
O=C(COc1ccc(Cl)cc1Cl)N1CCN(C(=O)c2ccco2)CC1 | · | -10 | · | · | · | · | ·
CCOC(=O)c1c(NC(=O)COC)sc(C)c1C | 4 | 6 | -2 | -1 | -1 | 4 | ·
COc1cc(C(=O)OCC(=O)NC(=O)C2CCCCC2)ccc1OC(F)F | 6 | -7 | 19 | 2 | 2 | 4 | ·
CN(C)CCn1c2ccccc2c2nc3ccc([N+](=O)[O-])cc3cc21 | 71* | 82* | · | -3 | 87* | · | 51*
CCC(CC)c1nnc(NC(=O)c2ccc3ccccc3n2)s1 | 4 | 35* | -96 | 1 | -3 | 4 | 3
O=C(Nc1ccc(Cc2ccncc2)cc1)c1cc(F)c(F)cc1Cl | 2 | 31* | -6 | -2 | 2 | 6 | 48*
CC(C)c1ccc(Nc2ncccc2C(=O)O)cc1 | 11 | 58* | -140 | 1 | 7 | 1 | 26*
O=S(=O)(c1ccc(Cl)cc1)N1CCC(c2nc3ccccc3[nH]2)CC1 | · | 31* | · | · | · | · | 28*
CCCC[C@H](CN[C@@H](CNC)[C@H](C)CC)NCCC12CCC(CC1)C2 | · | 39* | · | · | · | · | 102*
O=C(Nc1ccc(Br)cn1)c1ccc(Cl)s1 | · | 10 | · | · | · | · | ·
CC1CCCCC1NC(=O)C1CCN(c2c3c(nc4ncnn24)CCC3)CC1 (centres undefined) | · | 3 | · | · | · | · | ·
CCOc1ccccc1C1CC(=O)Nc2cc(OC)c(OC)cc21 (centres undefined) | · | 2 | · | · | · | · | ·
COc1ccc(C2/C=C\CN(Cc3ccc(N(C)C)cc3)CC(=O)N2Cc2ccc(F)cc2)cc1 (centres undefined) | · | · | · | -2 | · | · | ·
COc1ccccc1C1=NOC(COc2ccc3c(C)cc(=O)oc3c2)C1 (centres undefined) | 78* | 83* | · | 96* | 75* | · | 57*
NC(=O)COC(=O)c1ccccc1Nc1ccc(SC(F)F)cc1 | 2 | 16 | -6 | 2 | -4 | 4 | ·
CCCN(CCC)c1nc(-c2ccccn2)nc2ccccc12 | · | 93* | · | · | · | · | 33*
O=S(=O)(Nc1cccc2cccnc12)c1ccccc1 | · | 102* | · | · | · | · | 98*
SMILES | BaF3 parental | IEC-6 tox | APP 5UTR inh | bCat nuc transl | Ba/F3 V617F tox | MT stabilize HCS | IEC-6 tox confirm
O=C(NCCc1ccccc1F)C1CCCN(c2nc3ccccc3s2)C1 (centres undefined) | · | 6 | · | · | · | · | ·
Cc1cc(NC(=O)c2cc(-c3ccncc3)nc3c(C)cccc23)no1 | 50* | 60* | 84* | · | 41* | 37* | 44*
O=C(Nc1nc(-c2ccccn2)cs1)c1ccc(Cl)s1 | 3 | 45* | 77* | · | 1 | 4 | 75*
CC(C)(C)c1ccc(-n2nc(C#N)c(Cl)cc2=O)cc1 | -11 | 52* | 94* | 0 | 15 | 3 | 11
N#CC(C(N)=O)=C1CCCCC1 | -1 | -1 | · | -2 | -5 | · | ·
Cc1ccc(-c2cc(C(=O)N/N=C/c3c(C)nn(-c4ccccc4)c3C)n[nH]2)s1 | 82* | 68* | 92* | 122* | 74* | 6 | 56*
Cc1ccc(C(=O)CC(=O)c2ccccc2)cc1 | · | 1 | · | · | · | · | ·
CCO[C@H]1OC(C(=O)NCc2nc3ccccc3[nH]2)=C[C@@H](C2CC2)[C@@H]1CCCO | 73* | 72* | 86* | 122* | 74* | 22* | 53*
CC(C)(CNc1ccc(C(F)(F)F)cc1[N+](=O)[O-])N1CCOCC1 | · | 3 | · | · | · | · | ·
CCOC(=O)c1nc(NNC(=O)c2ccc([N+](=O)[O-])cc2)sc1C | · | 38* | · | · | · | · | 21
CCCn1c(CN2CCN(C(=O)OCC)CC2)nc2cc(NC(=O)CC)ccc21 | · | 53* | · | · | · | · | 24*
CCCOc1ccc(CNC(=S)Nc2ccccc2)cc1Cl | · | 6 | · | · | · | · | ·
COc1ccc(CNC(=O)CSc2nc(-c3ccccc3)cc(-c3cccs3)c2C#N)cc1 | 1 | 5 | -9 | · | -3 | 1 | ·
CC1C(=O)N2CCCc3cc(S(=O)(=O)NCc4ccccc4Cl)cc1c32 (centres undefined) | · | -1 | · | · | · | · | ·
Cc1ccc(-c2csc3ncnc(Sc4nnc(CN5CCCCCC5=O)o4)c23)cc1 | -3 | 36* | 26 | 0 | 2 | 19* | 30*
CC(C)NC(=S)N/N=C/c1cc(Br)ccc1O | 3 | 94* | -10 | -2 | -6 | 3 | 1
